Assay outcomes: PubChem BioAssay, The Scripps Research Institute Molecular Screening Center
CHRM1 agonist: activates human CHRM1 receptor | CHO-K1 hM1, Fluo-8 calcium fluorescence, agonist mode; 0% DMSO, 100% acetylcholine EC100 | hit rate 0.33% among 360,000 | activation, % at 3 µM;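 active = activation above the run's mean compound activation plus 3 SD, cut at about 16% in these data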;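 note: peak over basal fluorescence ratio within a 140 s kinetic read after compound addition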
CHRM5 agonist: CHRM5 agonism in calcium assay; P08912; CHO-K1 hM5 cells, Fluo-8 calcium fluorescence; 0% DMSO wells, 100% maximal acetylcholine response; activation, % at 3 µM; hit rate 0.19% among 360,000; AID 624037;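 active = activation above the run's mean over test compounds plus 3 SD, cut at about 23% in these data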;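 note: signal is peak over basal fluorescence ratio across the kinetic read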
Target sequence (P08912 whole entry, looked up): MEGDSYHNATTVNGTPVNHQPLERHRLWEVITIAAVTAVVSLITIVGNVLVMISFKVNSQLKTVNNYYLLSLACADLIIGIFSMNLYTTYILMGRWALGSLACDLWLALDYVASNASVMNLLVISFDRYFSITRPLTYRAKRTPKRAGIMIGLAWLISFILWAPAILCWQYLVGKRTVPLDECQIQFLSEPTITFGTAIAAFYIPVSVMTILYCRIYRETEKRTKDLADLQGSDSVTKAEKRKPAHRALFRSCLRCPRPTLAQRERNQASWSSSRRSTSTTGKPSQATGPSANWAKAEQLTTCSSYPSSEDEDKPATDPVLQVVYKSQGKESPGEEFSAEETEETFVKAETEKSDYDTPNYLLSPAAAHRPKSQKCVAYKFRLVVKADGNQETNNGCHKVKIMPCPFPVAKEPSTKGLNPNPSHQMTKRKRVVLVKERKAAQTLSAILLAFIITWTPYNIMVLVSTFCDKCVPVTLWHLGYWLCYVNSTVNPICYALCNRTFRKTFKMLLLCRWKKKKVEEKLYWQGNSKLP
CHRM5 antagonist: blocks acetylcholine activation of human M5 receptor | P08912 | CHO-hM5 cells, Fluo-8 calcium fluorescence, ACh EC80 | inhibition, % at 3 µM | hit rate 0.59% among 360,000 | AID 624040;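 active = inhibition above a per-plate cutoff, the mean of that plate's test compounds plus 3 SD, cut at about 27% in these data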;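 note: 0% = acetylcholine EC80 with DMSO and 100% = DMSO without agonist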
M1 antag: human CHRM1 antagonism; P11229; CHO-K1 hM1, Fluo-8 calcium fluorescence, ACh EC80 antagonist; inhibition, % at 3 µM; hit rate 1.3% among 360,000;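 active = percent inhibition above its own plate's cutoff, namely the mean of that plate's compound wells plus 3 SD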;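 note: peak over basal fluorescence ratio during 140 s after agonist addition; 0% = ACh EC80 plus DMSO and 100% = DMSO alone without agonist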
CHRM1 PAM: human CHRM1 positive allosteric modulation; P11229; CHO-K1 hM1, Fluo-8 calcium fluorescence, ACh EC20; 0% = ACh EC20, 100% = maximal ACh; activation, % at 3 µM; hit rate 0.088% among 360,000; AID 588819; in the data active = activation above about 19%, passing the limit was not always enough
M5 PAM: positive allosteric modulators of human muscarinic M5 receptor; AID 624038; CHO-K1 hM5, Fluo-8 calcium, ACh EC20 PAM; 0% = ACh EC20, 100% = ACh EC100; hit rate 0.3% among 360,000; P08912; activation, % at 3 µM;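 active = activation above the run cutoff, the mean activation of all test compounds plus 3 SD, cut at about 18% in these data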
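Test system: CHO-K1 hM5 cells / Doses: single-point, 3 µM nominal / Times: Post-acetylcholine fluorescence recording 140 s / Technique: Fluo-8 calcium fluorescence / Measure: Max/basal fluorescence ratio as % of EC20–EC100 ACh window / Benchmarks: low control EC20 acetylcholine (0%), high control EC100 acetylcholine (100%) / Replicates: one well per compound, no replicates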
An asterisk follows results filed as active. This is a sample that favours compounds with a hit; in the whole collection about 2.2% have one here.

Screening COc1cccc(N=Nc2ccc3cccnc3c2O)c1 returned CHRM1 agonist 30.1*, CHRM5 agonist 42.4*, CHRM5 antagonist 21.0, M1 antag 31.4*, CHRM1 PAM -20.1 and M5 PAM -18.8.
Cc1cc(OCC(O)CN2CCc3ccccc3C2)cc(C(C)C)c1 (configuration not stated) was read as CHRM1 agonist -6.1, CHRM5 agonist -5.1, CHRM5 antagonist 7.4, M1 antag 31.7*, CHRM1 PAM -27.8 and M5 PAM -4.0.
`CCOC(=O)c1c(C)oc2c1c(CN1CCN(CCO)CC1)c(O)c1ccccc12` gave CHRM1 agonist -2.1, CHRM5 agonist 6.3, CHRM5 antagonist 7.6, M1 antag 12.1, CHRM1 PAM -5.2 and M5 PAM 0.6.
`CC(=NO)c1ccc2c(c1)Cc1cc([N+](=O)[O-])ccc1-2` gave CHRM1 agonist -2.2, CHRM5 agonist -0.7, CHRM5 antagonist 5.0, M1 antag -3.9, CHRM1 PAM 1.0 and M5 PAM -4.7.
For CCOC(=O)c1sc(NC(=O)Nc2ccccc2)cc1C the results were CHRM1 agonist -3.1, CHRM5 agonist 4.6, CHRM5 antagonist 45.7*, M1 antag 32.8, CHRM1 PAM -17.4 and M5 PAM -19.5.
Screening COc1ccc(-c2nnc3ccc(SCC(=O)Nc4nccs4)nn23)cc1OC returned CHRM1 agonist -8.7, CHRM5 agonist 0.9, CHRM5 antagonist 0.2, M1 antag 6.2, CHRM1 PAM -0.7 and M5 PAM -3.8.
For O=C(NC(=S)Nc1ccc(CN2CCCCC2)cc1)c1cccc(OCc2ccccc2)c1 the results were CHRM1 agonist -8.3, CHRM5 agonist -16.8, CHRM5 antagonist 47.6*, M1 antag 96.2*, CHRM1 PAM -27.0 and M5 PAM -33.1.
`OCC1(Cc2ccccc2)CCN(CCCC2CCCC2)CC1` gave CHRM1 agonist -4.8, CHRM5 agonist -16.9, CHRM5 antagonist 7.4, M1 antag 34.5*, CHRM1 PAM -20.9 and M5 PAM -17.4.
O=C1c2ccccc2-c2onc3ccc(N4CCCC4)c1c23 was read as CHRM1 agonist 4.2, CHRM5 agonist 6.9, CHRM5 antagonist 12.5, M1 antag 19.6, CHRM1 PAM -6.1 and M5 PAM -5.6.
For O=C(NCC1CCCO1)c1cccc2c1C(=O)c1ccc(N3CCC(Cc4ccccc4)CC3)cc1S2(=O)=O (configuration not stated) the results were CHRM1 agonist 16.7*, CHRM5 agonist 42.8*, CHRM5 antagonist 34.4*, M1 antag 38.5*, CHRM1 PAM -22.7 and M5 PAM -39.2.
For CN(C)/C=N/c1sc2c(c1C#N)CCCC2 the results were CHRM1 agonist -6.2, CHRM5 agonist -1.9, CHRM5 antagonist -10.3, M1 antag -8.0, CHRM1 PAM 12.0 and M5 PAM -5.2.
COc1ccc(-c2csc(NC(=O)CN3C(=O)C4CCCCC4C3=O)n2)cc1OC (configuration not stated) was read as CHRM1 agonist 0.8, CHRM5 agonist 5.7, CHRM5 antagonist -4.1, M1 antag 16.4, CHRM1 PAM -6.5 and M5 PAM -5.6.
For CCOC(=O)C1C(=O)C=C(c2ccc(C)cc2)CC1c1ccccc1 (configuration not stated) the results were CHRM1 agonist -6.9, CHRM5 agonist -5.8, CHRM5 antagonist 0.9, M1 antag -9.1, CHRM1 PAM 4.6 and M5 PAM -9.0.
`O=C(c1ccc(F)cc1)N1CCN2C(=O)c3ccccc3C12c1ccccc1` (configuration not stated) gave CHRM1 agonist -2.6, CHRM5 agonist -15.2, CHRM5 antagonist 34.4*, M1 antag 13.1, CHRM1 PAM -5.9 and M5 PAM -34.9.
Screening CCCCN(CC)C(=O)c1n[nH]c(=O)c2ccccc12 returned CHRM1 agonist -2.6, CHRM5 agonist 6.8, CHRM5 antagonist -15.7, M1 antag -10.5, CHRM1 PAM 7.0 and M5 PAM 25.3*.
Cc1cccc(NC(=O)CSCC(=O)Nc2cccc3ncccc23)c1 was read as CHRM1 agonist -3.8, CHRM5 agonist 3.1, CHRM5 antagonist 1.2, M1 antag -8.9, CHRM1 PAM 9.1 and M5 PAM 1.2.
Cc1onc(-c2c(Cl)cccc2Cl)c1C(=O)N1CCc2ccccc21 was read as CHRM1 agonist -7.4, CHRM5 agonist -11.9, CHRM5 antagonist 13.3, M1 antag 68.0*, CHRM1 PAM -20.8 and M5 PAM -18.2.
FC(F)(F)c1cccc(NC(=S)NCC2COc3ccccc3O2)c1 (configuration not stated) was read as CHRM1 agonist 0.7, CHRM5 agonist 5.5, CHRM5 antagonist 32.4*, M1 antag 13.2, CHRM1 PAM -10.7 and M5 PAM -19.2.
Screening Cc1nc2nc(SCC(=O)NCCCN3CCCCCC3)nn2c(C)c1Cc1ccccc1Cl returned CHRM1 agonist -5.4, CHRM5 agonist -10.3, CHRM5 antagonist -1.0, M1 antag 100.2*, CHRM1 PAM -23.7 and M5 PAM -12.8.
For CC(C)CN(C(=O)COC(=O)CCc1c[nH]c2ccccc12)c1c(N)n(Cc2ccccc2)c(=O)[nH]c1=O the results were CHRM1 agonist 1.4, CHRM5 agonist 1.0, CHRM5 antagonist 7.0, M1 antag -2.2, CHRM1 PAM -1.4 and M5 PAM 0.9.
For CC#CC[N+](C)(C)CCCCCCCCCC the results were CHRM1 agonist -8.2, CHRM5 agonist -18.5, CHRM5 antagonist 3.1, M1 antag 57.0*, CHRM1 PAM -19.2 and M5 PAM 4.3.
Screening COc1ccc(C2=Nc3ccccc3N(C(=O)c3ccncc3)C2C(=O)NC(C)(C)C)cc1 (configuration not stated) returned CHRM5 agonist 0.7, CHRM5 antagonist -7.0 and M5 PAM -0.8.
CCOc1cccc(-c2c(C(=O)N/N=C/c3ccsc3)nnn2-c2nonc2N)c1 was read as CHRM1 agonist 18.8*, CHRM5 agonist 15.8, CHRM5 antagonist -0.7, M1 antag -5.3, CHRM1 PAM 15.6 and M5 PAM 1.6.
`O=C(c1cc2c(c(-c3cccc(-c4ccc(F)cc4)c3)n1)[C@H](CCO)N(C(=O)c1ccc3c(c1)OCO3)C2)N1CCOCC1` gave CHRM5 agonist 2.0, CHRM5 antagonist -0.3 and M5 PAM -3.0.
`CCOC(=O)N1CCN(CC(=O)Nc2sc(CC)cc2C(=O)c2ccc(OC)cc2)CC1` gave CHRM1 agonist -3.8, CHRM5 agonist -3.1, CHRM5 antagonist 17.3, M1 antag -10.9, CHRM1 PAM 5.7 and M5 PAM -8.4.
Screening CCOC(=O)C1CCCN(C(=O)Cc2c(C(=O)O)[nH]c3ccccc23)C1 (configuration not stated) returned CHRM1 agonist 73.3*, CHRM5 agonist 38.0*, CHRM5 antagonist -9.4, M1 antag 63.8*, CHRM1 PAM -28.5 and M5 PAM -5.7.
For CCOC(=O)c1cc2occc2n1Cc1c(F)cccc1Cl the results were CHRM1 agonist -4.1, CHRM5 agonist -6.4, CHRM5 antagonist -7.2, M1 antag -14.2, CHRM1 PAM 5.2 and M5 PAM 6.0.
